Experimental data: ChEMBL document CHEMBL1132231, “New generation dopaminergic agents. 6. Structure-activity relationship studies of a series of 4-(aminoethoxy)indole and 4-(aminoethoxy)indolone derivatives based on the newly discovered 3-hydroxyphenoxyethylamine D2 template” (J Med Chem, 1999)

How the values were obtained:
[1] = target: D(2) dopamine receptor (Rattus norvegicus) (UniProt P61169); test: Ratio of Dopamine D2 receptor (low)and Dopamine D2 receptor (high)
Summary of the method: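 Ratio Ki(low)/Ki(high). Ki(low) comes from displacement of 1 nM [3H]spiperone in striatal membranes with 1 mM GppNHp and NaCl, 37 °C for 5 min. […] Both Ki values derived by Cheng-Prusoff from nine concentrations in triplicate; the ratio serves as an estimate of intrinsic activity.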

[2] = target: T1, 5-hydroxytryptamine receptor 1A (Rattus norvegicus, UniProt P19327); test: In vitro binding affinity towards 5-hydroxytryptamine 1A r receptor by the displacement of [3H]8-OH-DPAT radioligand in rat hippocampal homogenates; assay type: tissue-based, Hippocampus
T1 sequence (P19327 whole entry): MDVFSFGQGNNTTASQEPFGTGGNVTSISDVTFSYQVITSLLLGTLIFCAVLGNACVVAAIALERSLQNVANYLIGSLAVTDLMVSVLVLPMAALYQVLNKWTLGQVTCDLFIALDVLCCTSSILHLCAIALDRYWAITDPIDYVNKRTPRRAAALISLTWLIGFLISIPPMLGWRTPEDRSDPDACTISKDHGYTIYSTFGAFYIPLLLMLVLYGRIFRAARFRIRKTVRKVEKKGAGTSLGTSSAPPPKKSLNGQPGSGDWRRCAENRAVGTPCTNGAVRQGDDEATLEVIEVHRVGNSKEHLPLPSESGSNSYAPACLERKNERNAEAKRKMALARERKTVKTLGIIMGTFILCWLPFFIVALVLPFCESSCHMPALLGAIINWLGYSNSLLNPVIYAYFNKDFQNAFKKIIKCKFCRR
Summary of the method: (§1)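 Rat hippocampal homogenates labelled with [3H]-8-OH-DPAT (1.8 nM), incubated 10 min at 37 °C. Stopped with cold 50 mM Tris pH 7.7. Test compounds run in triplicate at at least eight concentrations. IC50 found by nonlinear regression and converted to apparent Ki by Cheng-Prusoff. Ki values are means of at least two experiments ± SEM; values without SEM are single determinations.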

D(2) dopamine receptor [3] = target: T2, D(2) dopamine receptor (Rattus norvegicus, UniProt P61169); test: In vitro low binding affinity towards Dopamine receptor D2 by the displacement of [3H]spiperone radioligand in rat striatal membranes; assay type: cell membranes, Membrane
[4] = target: T3, Adrenergic receptor alpha-1 (Rattus norvegicus, UniProt P15823+P23944+P43140); test: In vitro binding affinity towards alpha-1 adrenergic receptor by the displacement of [3H]prazosin radioligand in rat cortical homogenates
T3 sequence (P15823 whole entry): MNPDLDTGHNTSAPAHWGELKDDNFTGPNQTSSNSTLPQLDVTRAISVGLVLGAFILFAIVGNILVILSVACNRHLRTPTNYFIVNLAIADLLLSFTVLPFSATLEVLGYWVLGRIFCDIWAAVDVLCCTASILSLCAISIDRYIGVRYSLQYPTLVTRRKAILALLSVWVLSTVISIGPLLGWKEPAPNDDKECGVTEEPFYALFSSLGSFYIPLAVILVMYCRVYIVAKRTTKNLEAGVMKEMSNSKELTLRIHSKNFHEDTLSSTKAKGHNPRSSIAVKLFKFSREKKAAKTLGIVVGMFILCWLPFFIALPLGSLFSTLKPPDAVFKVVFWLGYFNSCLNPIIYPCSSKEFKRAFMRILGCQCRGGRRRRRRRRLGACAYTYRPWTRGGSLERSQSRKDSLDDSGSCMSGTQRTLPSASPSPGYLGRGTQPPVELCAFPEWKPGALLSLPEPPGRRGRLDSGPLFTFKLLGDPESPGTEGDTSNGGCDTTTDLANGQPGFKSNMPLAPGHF
T3 sequence (P23944 whole entry): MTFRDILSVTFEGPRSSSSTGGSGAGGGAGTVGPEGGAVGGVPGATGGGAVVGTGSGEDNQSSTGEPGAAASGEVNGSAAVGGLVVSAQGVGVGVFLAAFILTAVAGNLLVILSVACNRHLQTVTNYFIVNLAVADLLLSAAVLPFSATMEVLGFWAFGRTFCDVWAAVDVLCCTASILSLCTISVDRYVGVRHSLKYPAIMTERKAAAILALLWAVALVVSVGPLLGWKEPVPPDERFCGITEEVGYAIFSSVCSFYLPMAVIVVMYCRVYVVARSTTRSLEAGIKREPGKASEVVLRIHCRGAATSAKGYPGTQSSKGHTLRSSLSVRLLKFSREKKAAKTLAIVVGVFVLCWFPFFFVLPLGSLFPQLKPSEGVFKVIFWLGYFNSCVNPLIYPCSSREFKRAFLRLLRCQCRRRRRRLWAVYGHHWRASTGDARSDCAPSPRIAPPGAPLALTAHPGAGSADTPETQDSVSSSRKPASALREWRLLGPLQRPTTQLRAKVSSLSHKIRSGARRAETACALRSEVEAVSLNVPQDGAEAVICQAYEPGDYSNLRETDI
T3 sequence (P43140 whole entry): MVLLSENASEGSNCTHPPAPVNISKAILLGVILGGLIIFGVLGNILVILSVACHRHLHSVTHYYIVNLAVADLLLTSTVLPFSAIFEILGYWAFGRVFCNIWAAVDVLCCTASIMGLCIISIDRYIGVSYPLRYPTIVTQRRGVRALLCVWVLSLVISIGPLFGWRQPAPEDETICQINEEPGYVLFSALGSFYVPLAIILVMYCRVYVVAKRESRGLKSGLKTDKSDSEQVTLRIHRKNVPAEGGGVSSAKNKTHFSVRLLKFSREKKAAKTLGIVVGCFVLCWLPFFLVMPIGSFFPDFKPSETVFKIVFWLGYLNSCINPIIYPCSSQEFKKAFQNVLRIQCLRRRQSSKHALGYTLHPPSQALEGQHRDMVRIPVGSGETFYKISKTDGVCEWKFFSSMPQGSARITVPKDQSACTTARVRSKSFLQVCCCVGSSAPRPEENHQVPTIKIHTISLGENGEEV
Summary of the method: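 Rat cortical homogenates labelled with [3H]prazosin (0.2 nM), incubated 30 min at 25 °C. Stopped with cold 50 mM Tris pH 7.4, then rapid filtration. Triplicate, at least eight concentrations. Nonlinear regression gave IC50, converted to apparent Ki by Cheng-Prusoff. Means of at least two experiments ± SEM; values without SEM are single determinations.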

D(2) dopamine receptor [5] = target: T2, D(2) dopamine receptor; test: In vitro high binding affinity towards Dopamine receptor D2 by the displacement of [3H]quinpirole radioligand in rat striatal membranes; assay type: cell membranes, Membrane
[6] = target: T1, 5-hydroxytryptamine receptor 1A; test: The compound was tested for binding affinity on [3H]8-OH-DPAT as specific ligand on 5-hydroxytryptamine 1A receptor in rat hippocampus; assay type: tissue-based; summary of the method: as §1

Sequence of D(2) dopamine receptor (Rattus norvegicus) (P61169 whole entry): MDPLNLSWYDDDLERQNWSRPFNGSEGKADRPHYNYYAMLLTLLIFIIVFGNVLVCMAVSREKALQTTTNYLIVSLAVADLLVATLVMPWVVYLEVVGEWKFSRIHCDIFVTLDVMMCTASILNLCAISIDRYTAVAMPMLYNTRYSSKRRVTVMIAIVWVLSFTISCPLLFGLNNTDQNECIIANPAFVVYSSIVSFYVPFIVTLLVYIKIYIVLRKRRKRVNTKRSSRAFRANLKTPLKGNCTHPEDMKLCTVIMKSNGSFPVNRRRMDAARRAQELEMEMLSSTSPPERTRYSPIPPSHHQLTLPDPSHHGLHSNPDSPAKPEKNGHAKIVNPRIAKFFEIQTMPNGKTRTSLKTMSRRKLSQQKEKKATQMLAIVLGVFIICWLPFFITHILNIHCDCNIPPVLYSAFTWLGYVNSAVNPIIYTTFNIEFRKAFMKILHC
T2 sequence (P61169 whole entry): as above

Compound | Ratio [1] | Ki [2] [nM] | Ki (D(2) dopamine receptor [3]) [nM] | Ki [4] [nM] | Ki (D(2) dopamine receptor [5]) [nM] | Ki [6] [nM]
Clc1c[nH]c2cccc(OCCNCCCCc3ccccc3)c12 | 3 | 0.5 | 15.7 | 8.5 | 4.8 | 
O=C(c1c[nH]c2cccc(OCCNCc3ccccc3)c12)C(F)(F)F | 6 |  | 16.6 | 60 | 3 | 30
c1ccc(CNCCOc2cccc3[nH]ccc23)cc1 | 4 |  | 39.3 | 675 | 9.7 | 18
